High-throughput results deposited in PubChem by several laboratories.
Most compounds without a hit are left out; they make up all but 4.8% or so of the library.
UCH37 inh: human UCH37 deubiquitinating enzyme inhibition | purified proteasome/UCH37, Ub-AMC cleavage fluorescence | AID 588478 | 0.33% of 330,000 active | inhibition, % (no concentration beside the values) | Q9Y5K5;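 active = mean inhibition over replicate wells above about 20%, limit read from the data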;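 also: 0% = compound-free wells with enzyme and 100% = wells lacking proteasome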
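Material: Human UCH37 enzyme supplied as purified proteasome complex | Schedule: 30 min compound-proteasome preincubation then 25 min substrate reaction, room temperature | Detection: AMC fluorescence from Ub-AMC cleavage, excitation 355 nm, emission 460 nm | Benchmarks: Wells without proteasome as full block, compound-free enzyme plus substrate as uninhibited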
pPAFAH inh: inhibitors of human plasma PAF acetylhydrolase (pPAFAH). Q13093. recombinant pPAFAH, FP-rhodamine probe fluorescence polarization. inhibition, % at 3.39 µM. 1.5% of 330,000 active. AID 463082;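 active = inhibition above the mean inhibition across the screen plus 3 SD, cut at about 25% in these data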;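 also: inhibitors block binding of the rhodamine activity-based probe so polarization drops; 0% = enzyme with DMSO and 100% = wells lacking pPAFAH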
PAFAH1B3 inh: PAFAH1B3 (human) inhibition | AID 492972 | 0.28% of 340,000 active | inhibition, % at 3.39 µM | Q15102 | recombinant PAFAH1B3, FP-rhodamine probe, fluorescence polarization;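 active = inhibition above the screen-wide average of all tested compounds plus 3 SD, cut at about 25% in these data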;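 also: 0% = enzyme with DMSO only and 100% = wells lacking PAFAH1B3 protein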
Target sequence (Q15102 whole entry, looked up): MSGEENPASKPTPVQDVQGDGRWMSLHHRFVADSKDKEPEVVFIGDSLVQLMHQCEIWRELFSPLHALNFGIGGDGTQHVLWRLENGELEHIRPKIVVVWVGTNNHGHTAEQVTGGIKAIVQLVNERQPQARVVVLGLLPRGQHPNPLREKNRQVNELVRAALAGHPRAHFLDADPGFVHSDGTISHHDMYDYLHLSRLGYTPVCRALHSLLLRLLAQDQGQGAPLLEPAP
PAFAH2 FP inh: PAFAH2 (human) inhibition | recombinant PAFAH2, FP-rhodamine activity probe, fluorescence polarization | 0.99% of 340,000 active | inhibition, % at 3.39 µM;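 active = inhibition above the mean over all tested compounds plus 3 SD, cut at about 30% in these data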;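 also: inhibitors block probe labeling of enzyme so polarization drops; 0% = enzyme with DMSO and 100% = wells lacking PAFAH2 protein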
PAFAH1B2 FP inh: blocks human PAF acetylhydrolase 1b catalytic subunit 2 | P68402 | recombinant PAFAH1B2, FP-rhodamine activity probe, fluorescence polarization | inhibition, % at 3.39 µM | 1.2% of 340,000 active;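 active = inhibition above the mean of all tested compounds plus 3 SD, cut at about 24% in these data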;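 also: 0% = enzyme with DMSO and 100% = wells lacking PAFAH1B2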
Target sequence (P68402 whole entry, looked up): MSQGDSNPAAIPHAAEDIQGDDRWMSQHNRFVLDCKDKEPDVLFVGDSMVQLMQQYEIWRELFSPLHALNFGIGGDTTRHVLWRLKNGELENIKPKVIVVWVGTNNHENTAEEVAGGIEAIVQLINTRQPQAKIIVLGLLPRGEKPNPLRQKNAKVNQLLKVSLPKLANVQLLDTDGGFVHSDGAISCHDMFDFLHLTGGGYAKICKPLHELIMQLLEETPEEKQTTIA
GRIN3A LBD mod: modulates the human NR3A ligand-binding domain. NR3A LBD differential scanning fluorimetry, Tm shift; 0% = protein alone, 100% = glycine-bound protein. Tm shift relative to glycine control, % at 25 µM. 2.5% of 340,000 active. AID 1259313;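 active = melting temperature shift of at least 10% of the positive control shift, at one fixed dose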
* = called active by the depositor.

How did COCCNC(=O)c1cc2nc3c(c(C(F)(F)F)n2n1)CCc1ccccc1-3 do in these assays?
UCH37 inh: -7; pPAFAH inh: -7; PAFAH1B3 inh: 4; PAFAH2 FP inh: -2; PAFAH1B2 FP inh: 2; GRIN3A LBD mod: -2

How did CCCc1ccc(-c2cc(C(=O)NCCc3ccc(S(N)(=O)=O)cc3)c3ccccc3n2)cc1 do in these assays?
UCH37 inh: -24; pPAFAH inh: -1; PAFAH1B3 inh: -9; PAFAH2 FP inh: -14; PAFAH1B2 FP inh: 0; GRIN3A LBD mod: 12*

How did Cc1cccc(C)c1OCC(=O)NN=Cc1cccnc1 do in these assays?
UCH37 inh: 1

What do the screens show for `CC12CCC(CC1=NNC(=O)Nc1ccccc1)C2(C)C` (centres undefined)?
UCH37 inh: -1

What do the screens show for `O=C(C1=C(O)/C(=C/c2ccc(O)cc2)CCC1)C(F)(F)F`?
UCH37 inh: 2; pPAFAH inh: 3; PAFAH1B3 inh: 10; PAFAH2 FP inh: -2; PAFAH1B2 FP inh: 7; GRIN3A LBD mod: 12*

Results for COc1cccc(/C=C/C(=O)OCC(=O)Nc2ccc(Cl)cn2)c1 ?
pPAFAH inh: 2; PAFAH1B3 inh: -4; PAFAH2 FP inh: 32*; PAFAH1B2 FP inh: 5

What do the screens show for `CC(C)=CCc1cc([C@@H]2COc3c(ccc4c3C=CC(C)(C)O4)C2)c(O)cc1O`?
UCH37 inh: 2; pPAFAH inh: 9; PAFAH1B3 inh: 8; PAFAH2 FP inh: 0; PAFAH1B2 FP inh: -1; GRIN3A LBD mod: 27*

Results for O=C(COc1cccc(C(F)(F)F)c1)Nc1ccccc1N1CCCCC1 ?
UCH37 inh: 4; pPAFAH inh: 4; PAFAH1B3 inh: 8; PAFAH2 FP inh: -5; PAFAH1B2 FP inh: 2; GRIN3A LBD mod: 5

How did CCOC(=O)/C(=C\c1ccc(N2CCC(c3ccccc3)=N2)cc1)C(C)=O do in these assays?
UCH37 inh: -149; PAFAH1B3 inh: 2; PAFAH2 FP inh: -6; PAFAH1B2 FP inh: 3; GRIN3A LBD mod: -9

What do the screens show for `NS(=O)(=O)c1ccc(NC(=O)CSc2nnc(Cc3cccs3)n2-c2ccccc2)cc1`?
UCH37 inh: -5; pPAFAH inh: 6; PAFAH1B3 inh: 3; PAFAH2 FP inh: -4; PAFAH1B2 FP inh: 0; GRIN3A LBD mod: 10*

Results for COc1ccc(NS(=O)(=O)c2cccc(C(=O)NN=C(C)c3ccc(-n4ccnc4)cc3)c2)cc1 ?
UCH37 inh: -11

Results for CC(C)(C)[C@@H]1COC(=O)[C@H](Cc2ccc(F)cc2)C/C=C\C[C@H](CC(=O)N(CCO)Cc2ccccc2)C(=O)N1 ?
UCH37 inh: 0; pPAFAH inh: 3; PAFAH1B3 inh: 5; PAFAH2 FP inh: 3; PAFAH1B2 FP inh: 30*; GRIN3A LBD mod: -1

What do the screens show for `Cc1ccc(C(=O)NC(=S)Nc2c(C)ccc3nsnc23)cc1`?
UCH37 inh: 3; pPAFAH inh: -5; PAFAH1B3 inh: 13; PAFAH2 FP inh: 2; PAFAH1B2 FP inh: 2; GRIN3A LBD mod: 11*

Results for O=C(CC1N=C(Cc2ccccc2)NNC1=O)NN=Cc1ccc([N+](=O)[O-])cc1 (centres undefined) ?
UCH37 inh: 10

What do the screens show for `O=C(COC(=O)CNC(=O)c1ccccc1F)Nc1ccc2c(c1)OCCO2`?
UCH37 inh: 3; pPAFAH inh: 5; PAFAH1B3 inh: 2; PAFAH2 FP inh: 0; PAFAH1B2 FP inh: 0; GRIN3A LBD mod: 2

What do the screens show for `O=C(OCC(=O)N1CCN(C(=O)c2ccco2)CC1)c1cc(-c2ccco2)nc2ccccc12`?
UCH37 inh: -444; pPAFAH inh: 31*; PAFAH1B3 inh: 3; PAFAH2 FP inh: 52*; PAFAH1B2 FP inh: 5; GRIN3A LBD mod: -1

How did COc1ccccc1N1CCN(C(=O)/C=C/c2c(Cl)nc3ccccn23)CC1 do in these assays?
UCH37 inh: 5; pPAFAH inh: -2; PAFAH1B3 inh: 0; PAFAH2 FP inh: 9; PAFAH1B2 FP inh: -4; GRIN3A LBD mod: -15

Results for O=C(N/N=C/c1cccc2ccccc12)c1cc2ccccc2o1 ?
PAFAH1B3 inh: -1; PAFAH2 FP inh: -13; PAFAH1B2 FP inh: -9; GRIN3A LBD mod: 18*

What do the screens show for `CCC(C)(C)C1CCC2(CC1)NC(=O)N(CC(=O)NCCc1ccc(OC)c(OC)c1)C2=O` (centres undefined)?
UCH37 inh: 3; pPAFAH inh: 1; PAFAH1B3 inh: -1; PAFAH2 FP inh: 1; PAFAH1B2 FP inh: 25*; GRIN3A LBD mod: 3

What do the screens show for `CCC(C(=O)NN=Cc1cccnc1)c1ccccc1` (centres undefined)?
UCH37 inh: 5

Results for CCOC(=O)C1CCCN(CC(O)=C(C#N)c2nc(-c3ccccc3)cs2)C1 (centres undefined) ?
UCH37 inh: 6

How did O=C(NCCc1c[nH]c2ccccc12)Nc1cccc2ccccc12 do in these assays?
UCH37 inh: -3; pPAFAH inh: 4; PAFAH1B3 inh: 3; PAFAH2 FP inh: 2; PAFAH1B2 FP inh: 14; GRIN3A LBD mod: 18*

Results for N#Cc1c(NC(=O)CCC(=O)O)sc2c1CCCCC2 ?
UCH37 inh: 4; pPAFAH inh: 10; PAFAH1B3 inh: 7; PAFAH2 FP inh: 13; PAFAH1B2 FP inh: 6; GRIN3A LBD mod: -4

How did COC(=O)c1sc(S(=O)(=O)Nc2c(C)nn(C)c2C)c(C(=O)OC)c1C do in these assays?
UCH37 inh: 3; PAFAH1B3 inh: 2; PAFAH2 FP inh: 1; PAFAH1B2 FP inh: 5; GRIN3A LBD mod: -1

What do the screens show for `Cc1ccc(C)c(NC(=O)CCC(=O)NN=Cc2cccnc2)c1`?
UCH37 inh: 7

What do the screens show for `COc1ccc2c(c1)CN(C)S(=O)(=O)c1ccccc1-2`?
UCH37 inh: 4; pPAFAH inh: 5; PAFAH1B3 inh: 9; PAFAH2 FP inh: -1; PAFAH1B2 FP inh: 2; GRIN3A LBD mod: 13*

How did O=C(NCCCO)c1ccc2nc(-c3ccco3)c(-c3ccco3)nc2c1 do in these assays?
UCH37 inh: -29; PAFAH1B3 inh: 29*; PAFAH2 FP inh: 33*; PAFAH1B2 FP inh: 18; GRIN3A LBD mod: -1

How did COc1ccc2nc(NC(=O)Nc3ccccc3)sc2c1 do in these assays?
UCH37 inh: 2; pPAFAH inh: 9; PAFAH1B3 inh: 7; PAFAH2 FP inh: -3; PAFAH1B2 FP inh: -1; GRIN3A LBD mod: 23*

How did O=C(O)c1ccc(Nc2nc(-c3cc4ccccc4oc3=O)cs2)cc1O do in these assays?
UCH37 inh: -43; GRIN3A LBD mod: 5

How did Cc1ccc(NC(=O)COc2ccc(/C(N)=N/O)cc2)cc1C do in these assays?
UCH37 inh: 3; pPAFAH inh: 4; PAFAH1B3 inh: 10; PAFAH2 FP inh: 4; PAFAH1B2 FP inh: 5; GRIN3A LBD mod: 14*

How did CCOc1ccc(CC(=O)NNC(=S)Nc2ccccc2)cc1Br do in these assays?
UCH37 inh: 0; pPAFAH inh: 7; PAFAH1B3 inh: 14; PAFAH2 FP inh: 1; PAFAH1B2 FP inh: 1; GRIN3A LBD mod: 13*

Results for Cc1cc(C(=O)NN=Cc2cccc([N+](=O)[O-])c2)c2ccccc2n1 ?
UCH37 inh: 2
